Assay results taken from ChEMBL document CHEMBL3120060, “Synthesis, in vitro anticancer evaluation and in silico studies of novel imidazo[2,1-b]thiazole derivatives bearing pyrazole moieties” (2014).

Assays:
Format in all cases: functional
[1] = Cytotoxicity against human OVCAR5 cells assessed as cell growth at 10 uM after 48 hrs by SRB assay; conditions: OVCAR-5, 48 h, read-out: Activity
How it was run: (§1)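 NCI-60 single-dose screen. Cell lines grown in RPMI 1640 with 5% FBS and 2 mM L-glutamine, plated at 5000–40,000 cells/well according to doubling time, then preincubated 24 h at 37 °C in 5% CO2. Compounds dissolved in DMSO, tested at 10^-5 M for 48 h. Adherent cells fixed with cold TCA (10% final) and stained with 0.4% SRB in 1% acetic acid. Growth expressed as percent of untreated control.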

RPMI-8226 = experiment: Cytotoxicity against human RPMI8226 cells assessed as cell growth at 10 uM after 48 hrs by SRB assay; conditions: RPMI-8226, 48 h, read-out: Activity; how it was run: as §1
DU-145 = experiment: Cytotoxicity against human DU145 cells assessed as cell growth at 10 uM after 48 hrs by SRB assay; conditions: DU-145, 48 h, read-out: Activity; how it was run: as §1
SN12C = experiment: Cytotoxicity against human SN12C cells assessed as cell growth at 10 uM after 48 hrs by SRB assay; conditions: read-out: Activity; how it was run: as §1
K562 = experiment: Cytotoxicity against human K562 cells assessed as cell growth at 10 uM after 48 hrs by SRB assay; conditions: K562, 48 h, read-out: Activity; how it was run: as §1
OVCAR-3 = experiment: Cytotoxicity against human OVCAR3 cells assessed as cell growth at 10 uM after 48 hrs by SRB assay; conditions: OVCAR-3, 48 h, read-out: Activity; how it was run: as §1
SF-295 = experiment: Cytotoxicity against human SF295 cells assessed as cell growth at 10 uM after 48 hrs by SRB assay; conditions: SF-295, 48 h, read-out: Activity; how it was run: as §1
MOLT-4 = experiment: Cytotoxicity against human MOLT4 cells assessed as cell growth at 10 uM after 48 hrs by SRB assay; conditions: MOLT-4, 48 h, read-out: Activity; how it was run: as §1
MDA-MB-468 = experiment: Cytotoxicity against human MDA-MB-468 cells assessed as cell growth at 10 uM after 48 hrs by SRB assay; conditions: MDA-MB-468, 48 h, read-out: Activity; how it was run: as §1
IGROV-1 = experiment: Cytotoxicity against human IGROV1 cells assessed as cell growth at 10 uM after 48 hrs by SRB assay; conditions: IGROV-1, 48 h, read-out: Activity; how it was run: as §1
SK-MEL-2 = experiment: Cytotoxicity against human SK-MEL-2 cells assessed as cell growth at 10 uM after 48 hrs by SRB assay; conditions: SK-MEL-2, 48 h, read-out: Activity; how it was run: as §1
SK-MEL-28 = experiment: Cytotoxicity against human SK-MEL-28 cells assessed as cell growth at 10 uM after 48 hrs by SRB assay; conditions: SK-MEL-28, 48 h, read-out: Activity; how it was run: as §1
LOX IMVI = experiment: Cytotoxicity against human LOXIMVI cells assessed as cell growth at 10 uM after 48 hrs by SRB assay; conditions: read-out: Activity; how it was run: as §1
HOP-62 = experiment: Cytotoxicity against human HOP62 cells assessed as cell growth at 10 uM after 48 hrs by SRB assay; conditions: HOP-62, 48 h, read-out: Activity; how it was run: as §1
U-251 = experiment: Cytotoxicity against human U251 cells assessed as cell growth at 10 uM after 48 hrs by SRB assay; conditions: U-251, 48 h, read-out: Activity
How it was run: (§2)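 NCI-60 single-dose screen at 10^-5 M. Adherent lines are grown in RPMI 1640 with 5% FBS and 2 mM L-glutamine, seeded at 5000–40,000 cells/well by doubling time, and preincubated 24 h at 37 °C in 5% CO2. Drug is added from DMSO stock diluted in medium, then 48 h. Cells are fixed in cold TCA (final 10%) for 60 min and stained with 0.4% SRB in 1% acetic acid. Growth is expressed as % of untreated control using time-zero plates.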

[2] = Cytotoxicity against human Hs578T cells assessed as cell growth at 10 uM after 48 hrs by SRB assay; conditions: Hs-578T, read-out: Activity; how it was run: as §1
UACC-62 = experiment: Cytotoxicity against human UACC62 cells assessed as cell growth at 10 uM after 48 hrs by SRB assay; conditions: UACC-62, 48 h, read-out: Activity; how it was run: as §2
HL-60(TB) = experiment: Cytotoxicity against human HL-60(TB) cells assessed as cell growth at 10 uM after 48 hrs by SRB assay; conditions: HL-60, 48 h, read-out: Activity
How it was run: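 NCI-60 single-dose screen: cells grown in RPMI 1640 with 5% FBS and 2 mM L-glutamine, plated at 5000–40,000 cells/well, preincubated 24 h at 37 °C, 5% CO2. Compound dissolved in DMSO, tested at 10^-5 M for 48 h. Cells TCA-fixed, sulforhodamine B stained. Growth expressed as percent of untreated control, referenced to time-zero plates.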

NCI-H460 = experiment: Cytotoxicity against human NCI-H460 cells assessed as cell growth at 10 uM after 48 hrs by SRB assay; conditions: NCI-H460, 48 h, read-out: Activity; how it was run: as §1
786-0 = experiment: Cytotoxicity against human 786-0 cells assessed as cell growth at 10 uM after 48 hrs by SRB assay; conditions: 786-0, 48 h, read-out: Activity; how it was run: as §1
MCF7 = experiment: Cytotoxicity against human MCF7 cells assessed as cell growth at 10 uM after 48 hrs by SRB assay; conditions: MCF7, 48 h, read-out: Activity; how it was run: as §1
[3] = Cytotoxicity against human UACC257 cells assessed as cell growth at 10 uM after 48 hrs by SRB assay; conditions: UACC-257, 48 h, read-out: Activity; how it was run: as §2
COLO 205 = experiment: Cytotoxicity against human COLO205 cells assessed as cell growth at 10 uM after 48 hrs by SRB assay; conditions: COLO 205, 48 h, read-out: Activity; how it was run: as §1
HCT-116 = experiment: Cytotoxicity against human HCT116 cells assessed as cell growth at 10 uM after 48 hrs by SRB assay; conditions: HCT-116, 48 h, read-out: Activity; how it was run: as §1
NCI-H322M = experiment: Cytotoxicity against human NCI-H322M cells assessed as cell growth at 10 uM after 48 hrs by SRB assay; conditions: read-out: Activity; how it was run: as §1
RXF 393 = experiment: Cytotoxicity against human RXF393 cells assessed as cell growth at 10 uM after 48 hrs by SRB assay; conditions: RXF 393, 48 h, read-out: Activity; how it was run: as §1
SW-620 = experiment: Cytotoxicity against human SW620 cells assessed as cell growth at 10 uM after 48 hrs by SRB assay; conditions: SW-620, 48 h, read-out: Activity; how it was run: as §2
CAKI-1 = experiment: Cytotoxicity against human CAKI-1 cells assessed as cell growth at 10 uM after 48 hrs by SRB assay; conditions: CAKI-1, 48 h, read-out: Activity; how it was run: as §1
A549 = experiment: Cytotoxicity against human A549 cells assessed as cell growth at 10 uM after 48 hrs by SRB assay; conditions: A549, 48 h, read-out: Activity; how it was run: as §1
MDA-MB-231 = experiment: Cytotoxicity against human MDA-MB-231 cells assessed as cell growth at 10 uM after 48 hrs by SRB assay; conditions: MDA-MB-231, 48 h, read-out: Activity; how it was run: as §1

Row | SMILES | growth at 10 µM [1] [%] | growth at 10 µM (RPMI-8226) [%] | growth at 10 µM (DU-145) [%] | growth at 10 µM (SN12C) [%] | growth at 10 µM (K562) [%] | growth at 10 µM (OVCAR-3) [%] | growth at 10 µM (SF-295) [%] | growth at 10 µM (MOLT-4) [%] | growth at 10 µM (MDA-MB-468) [%] | growth at 10 µM (IGROV-1) [%] | growth at 10 µM (SK-MEL-2) [%] | growth at 10 µM (SK-MEL-28) [%] | growth at 10 µM (LOX IMVI) [%] | growth at 10 µM (HOP-62) [%] | growth at 10 µM (U-251) [%] | growth at 10 µM [2] [%] | growth at 10 µM (UACC-62) [%] | growth at 10 µM (HL-60(TB)) [%] | growth at 10 µM (NCI-H460) [%] | growth at 10 µM (786-0) [%] | also measured
1 | CC1=NN(c2cn3c(-c4ccccc4)csc3n2)C(=O)C1 | 96.7 | 94.2 | 106 | 96 | 83.4 | 99.8 | 69.4 | 84.4 | 114 | 88 | 102 | 102 | 90.8 | 95.3 | 90.7 | 106 | 91.1 | 89.2 | 107 | 96.6 | growth at 10 µM (MCF7): 89.6%; growth at 10 µM [3]: 102%; growth at 10 µM (COLO 205): 102%; growth at 10 µM (HCT-116): 96.5%; growth at 10 µM (NCI-H322M): 92.1%; growth at 10 µM (RXF 393): 109%; growth at 10 µM (SW-620): 104%; growth at 10 µM (CAKI-1): 79.9%; growth at 10 µM (A549): 101%; growth at 10 µM (MDA-MB-231): 89.9%
2 | Cc1ccc(-c2csc3nc(N4NC(=O)CC4=O)cn23)cc1 | 108 | 98.1 | 118 | 104 | 94.7 | 113 | 91.2 | 90.3 | 106 | 105 | 116 | 102 | 96.9 | 105 | 98.1 | 107 | 91.8 | 107 | 111 | 103 | growth at 10 µM (MCF7): 93.9%; growth at 10 µM [3]: 109%; growth at 10 µM (COLO 205): 107%; growth at 10 µM (HCT-116): 108%; growth at 10 µM (NCI-H322M): 108%; growth at 10 µM (RXF 393): 101%; growth at 10 µM (SW-620): 103%; growth at 10 µM (CAKI-1): 90.1%; growth at 10 µM (A549): 102%; growth at 10 µM (MDA-MB-231): 104%
3 | O=C1CC(=O)N(c2cn3c(-c4ccc(Cl)cc4)csc3n2)N1 | 115 | 85 | 105 | 88.4 | 88.1 | 110 | 84.4 | 79 | 104 | 117 | 101 | 95.7 | 96.5 | 104 | 91.9 | 98.3 | 90.1 | 88.1 | 104 | 96.4 | growth at 10 µM (MCF7): 89%; growth at 10 µM [3]: 103%; growth at 10 µM (COLO 205): 101%; growth at 10 µM (HCT-116): 93.2%; growth at 10 µM (NCI-H322M): 83.3%; growth at 10 µM (RXF 393): 112%; growth at 10 µM (SW-620): 104%; growth at 10 µM (CAKI-1): 78.9%; growth at 10 µM (A549): 88.9%; growth at 10 µM (MDA-MB-231): 107%
